Our source for the outcome and activation values is PubChem BioAssay.

Activity calls are given as the source filed them.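 Rule for the calls: active = duplicate-averaged activation above buffer control mean plus 5 SD of those controls; inactive = the rest.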

This assay in a line: nonspecific flux increase, KCNQ1-free cells – parental CHO cells, counter-screen for KCNQ1 potentiator project (AID 493006).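 For activation: fluorescence ratio of max minus min over baseline after K+ and Tl+ depolarization.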 Conditions: parental CHO-K1 cells, FluxOR thallium flux, at 10 µM; hits give high values. In short, it runs like this: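 Assay system: parental CHO-K1 cells lacking KCNQ1, loaded with FluxOR thallium dye; timing: dye 90 min RT, compound 20 min RT; signal: kinetic thallium-flux fluorescence; repeats: duplicate wells per compound, percent values averaged; benchmarks: buffer and R-L3 controls; reagent: Potassium/thallium depolarization pulse; read-out: fluorescence change ratio scaled 0% buffer, 100% R-L3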
In general terms: Counterscreens check selectivity or assay interference.
Consider `Cn1ccnc1SCC(=O)NC1CC1`, for which the outcome was inactive.

With `N#CC(c1cccc(Cl)c1)c1ccc2c(C(F)(F)F)cc(C(F)(F)F)nc2n1` (centres undefined), the activation was 144% (active).

For the compound `Cc1ccc(C)c(NC(=S)NNC(=O)c2csc3c2CCC(C)C3)c1` (centres undefined), the activation is 242% (active).

Consider `CSC(=S)N/N=C/c1ccc(Br)cc1`, for which the activation was 172% (active).

Regarding `O=c1sc(N2CCN(c3ccccc3F)CC2)nc2ccsc12`, the result was inactive.

For the compound `C=C1CCN(c2ccc(C(=O)NCc3ccc(C)cc3)cc2[N+](=O)[O-])CC1`, the activation is 164% (active).

For the compound `COc1ccc(C)cc1-n1c(C)cc(C=O)c1C`, the result was inactive.

In the case of `COc1ccc(-n2cc(-c3ccccc3)c3c(=S)nc[nH]c32)cc1`, the activation is 137% (active).

As to `Oc1c(Cl)cc(Cl)c2cccnc12`, the activation is 148% (active).

On to `CCOC(=O)Cn1c2ccccc2c2nc3ccccc3nc21`, for which the outcome was inactive.

On to `CCN(CC)C(=S)NC(=O)c1ccc(Cl)cc1Cl`, for which the activation is 226% (active).

Take `O=C1NN(c2ccccc2)C(=O)/C1=C\c1cccc(OC(=O)c2cccs2)c1`: the activation is 187% (active).

Turning to `COc1ccc(-n2cc(CNC3CCN(C)CC3)c(-c3cccc(F)c3)n2)cc1`, the activation is 142% (active).

As to `Cc1nn(CC2CC2)c(=O)n1-c1ccc(F)cc1`, the result was inactive.

For `Cc1nc(NC(=S)NC(=O)c2cccs2)ccc1Br`, the activation is 148% (active).

For the compound `COc1cccc2sc(NNC(=O)c3nc4ccccc4s3)nc12`, the activation is 300% (active).

Consider `CC(C)(C)CC(C)(C)NCC(O)COCCOc1ccc(Br)cc1` (centres undefined), for which the outcome was inactive.

As for `S=c1sc2c(Cl)ncnc2n1-c1ccccc1`, the activation is 302% (active).

Take `CC(C)C1=NN(C(=O)c2ccccc2)C(O)(C(C)(C)C)C1` (centres undefined): the result was inactive.
